Source: PubChem BioAssay
M4 ag: agonists of human muscarinic M4 receptor (CHRM4); AID 624127; 360,000 compounds, 0.14% hits; activation, % at 3 µM; CHO-K1 hM4/Gqi5, Fluo-8 calcium fluorescence; vehicle 0%, full acetylcholine response 100%; P08173;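 active = activation above the run mean over all test wells plus 3 SD, cut at about 32% in these data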;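 note: peak over basal fluorescence ratio per well then scaled between controls; 0% = DMSO wells and 100% = acetylcholine at EC100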
M5 antag: CHRM5 antagonism in calcium assay; P08912; inhibition, % at 3 µM; 360,000 compounds, 0.59% hits; CHO-hM5 cells, Fluo-8 calcium fluorescence, ACh EC80;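 active = inhibition above a per-plate cutoff, the mean of that plate's test compounds plus 3 SD, cut at about 27% in these data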;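 note: 0% = acetylcholine EC80 with DMSO and 100% = DMSO without agonist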
Target sequence (P08912 whole entry, looked up): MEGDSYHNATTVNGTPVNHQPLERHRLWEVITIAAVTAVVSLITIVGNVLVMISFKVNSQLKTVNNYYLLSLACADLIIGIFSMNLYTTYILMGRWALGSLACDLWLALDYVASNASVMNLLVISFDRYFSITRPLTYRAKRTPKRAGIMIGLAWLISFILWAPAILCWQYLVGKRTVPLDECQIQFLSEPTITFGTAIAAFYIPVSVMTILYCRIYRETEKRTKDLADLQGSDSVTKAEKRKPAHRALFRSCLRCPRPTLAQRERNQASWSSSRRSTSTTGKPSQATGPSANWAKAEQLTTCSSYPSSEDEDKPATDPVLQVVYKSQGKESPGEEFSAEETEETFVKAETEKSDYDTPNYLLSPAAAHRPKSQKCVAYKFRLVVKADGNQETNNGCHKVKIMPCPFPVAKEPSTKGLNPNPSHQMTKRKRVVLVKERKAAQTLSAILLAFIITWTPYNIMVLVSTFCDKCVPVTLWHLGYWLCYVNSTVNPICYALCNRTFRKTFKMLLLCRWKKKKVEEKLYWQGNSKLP
M5 PAM: positive allosteric modulators of human muscarinic M5 receptor | P08912 | activation, % at 3 µM | 360,000 compounds, 0.3% hits | CHO-K1 hM5, Fluo-8 calcium, ACh EC20 PAM; 0% = ACh EC20, 100% = ACh EC100 | AID 624038;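 active = activation above the run cutoff, the mean activation of all test compounds plus 3 SD, cut at about 18% in these data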
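System – CHO-K1 hM5 cells · Compound – 3 µM, single dose · Incubation – compound preincubation 140 s before EC20 acetylcholine addition · Technique – Fluo-8 calcium fluorescence · Measure – Max/basal fluorescence ratio as % of EC20–EC100 ACh window · Benchmarks – low control EC20 acetylcholine (0%), high control EC100 acetylcholine (100%) · Replication – singlicate, one well per test compound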
M4 PAM: positive allosteric modulators of human muscarinic M4 receptor. P08173. CHO-K1 hM4/Gqi5, Fluo-8 calcium fluorescence, ACh EC20; 0% = ACh EC20, 100% = maximal ACh. 360,000 compounds, 0.4% hits. AID 624126. activation, % at 3 µM;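 active = activation above its plate's cutoff, the mean activation of sample wells plus 3 SD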
CHRM4 antagonist: CHRM4 antagonism in calcium assay | CHO-hM4 cells, ACh EC80, Fluo-8 calcium fluorescence | inhibition, % at 3 µM | 360,000 compounds, 0.73% hits;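 active = inhibition above its plate's cutoff, the mean inhibition of sample wells plus 3 SD, cut at about 27% in these data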;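 note: 0% = acetylcholine EC80 with DMSO and 100% = DMSO without agonist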
M5 ag: CHRM5 agonism in calcium assay. 360,000 compounds, 0.19% hits. AID 624037. activation, % at 3 µM. CHO-K1 hM5 cells, Fluo-8 calcium fluorescence; 0% DMSO wells, 100% maximal acetylcholine response. P08912;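 active = activation above the run's mean over test compounds plus 3 SD, cut at about 23% in these data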;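 note: signal is peak over basal fluorescence ratio across the kinetic read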
Active calls of the source: *. An excerpt weighted towards active compounds, which were near 1.8% of everything screened.

SMILES	M4 ag	M5 antag	M5 PAM	M4 PAM	CHRM4 antagonist	M5 ag
CCc1cccc(CC)c1N1C(=O)C2=C(SCCCS2)C1=O	33.8*	12.4	-9.2	-12.6	6.5	11.4
Cc1ccc(OCC(=O)N/N=C2\CC(=O)CC(C)(C)C2)c(Br)c1	1.6	0.5	-2.6	-1.1	-4.8	1.2
COc1ccc(S(=O)(=O)Nc2ccc3c(c2)OCO3)cc1OC	2.0	0.8	0.7	-0.1	-3.3	1.5
CC(NC(=O)CCNC(=O)c1ccc(C(C)(C)C)cc1)c1ccccc1 (centres undefined)	3.6	21.9	-4.9	10.0	-6.4	-2.1
COc1ccc(Cl)cc1NC(=O)c1nnn(CC(=O)Nc2ccc3c(c2)OCO3)c1N	1.6	-9.3	3.2	19.9*	8.5	-3.0
CC1Nc2ncnc(N3CCOCC3)c2N(Cc2ccc(Cl)cc2)C1=O (centres undefined)	2.9	-2.7	2.6	14.2	5.3	5.5
Cc1ccc(Nc2nc(N)nc(N)c2N=O)cc1Cl	10.8	6.4	-4.4	17.9	-3.0	44.6*
O=C1C=CC(=Nc2cccc3c2C(=O)c2ccccc2-3)O1	67.2*	12.0	-13.6	0.9	15.0	45.0*
Nc1ccc2c3c(cccc13)-c1ccccc1-2	31.3	63.1*	-31.2	-5.9	30.6*	204.7*
CSc1ccc(Cn2nnc(C(=O)NCc3ccccc3)c2N)cc1	60.6*	9.2	-4.4	-2.8	-7.9	41.8*
CCc1nc2ccc(C(=O)NCc3ccc4c(c3)OCO4)cn2c1N(CCC(C)C)CCN(C)C	1.3	-0.9	-1.1	-4.9	-2.3	-2.2
O=C(COC(=O)C1(c2ccccc2F)CCCC1)NC1CCS(=O)(=O)C1 (centres undefined)	1.4	-7.6	1.2	24.3*	-15.6	1.5
CCc1ccc(S(=O)(=O)NCc2ccc(C(=O)NCCN(Cc3ccccc3)C(C)C)cc2)cc1	12.4	29.1*	-18.0	-15.2	24.1	1.0
CC(C)OC(=O)c1sc2nc(-c3ccccc3)ccc2c1N	13.3	-0.5	-5.8	-10.2	11.0	-2.7
CCC(C(=O)NC1CCCCCC1)c1ccccc1 (centres undefined)	-0.1	-10.9	10.8	-21.6	-0.5	-8.6
Clc1ccc2nnc(Cl)n2n1	1.7	-0.4	4.0	19.4*	-15.2	-2.2
O=C(Nc1nnc(-c2ccccc2Cl)o1)c1nc2ccccc2s1	110.7*	7.2	-16.6	-9.1	-5.8	65.1*
O=C1CCCCC1C(O)(C(=O)c1ccccc1)c1ccccc1 (centres undefined)	-3.1	11.0	-2.2	-1.4	5.8	-2.2
CCCCSCCCNC(=S)Nc1ccccc1C	1.3	3.3	8.5	-3.8	5.9	-2.2
Cc1c(C)n2c(SCC(=O)N3CCCCC3)nnc2[nH]c1=O	0.2	5.0	1.0	-0.3	1.3	2.3
COCCNC(=O)C1(C)CCCN(C(=O)COc2ccccc2)C1 (centres undefined)	0.7	0.8	-1.6	1.7	-9.2	1.3
COc1ccc(S(=O)(=O)N(C)CC(=O)Nc2ccccc2OC)cc1	1.9	1.4	-0.3	1.3	33.9*	-1.6
CC1=NNC(=O)/C1=C\c1cn(-c2ccccc2)nc1-c1ccccc1	11.7	32.2*	5.7	-17.8	39.2*	28.0*
OCc1cccc(Nc2ncnc3sc4c(c23)CCCCC4)c1	3.1	0.4	0.2	2.6	-7.3	0.2
COc1ccccc1C(CNC(=O)c1cccc(S(=O)(=O)Nc2ccc(F)cc2)c1)N1CCCC1 (centres undefined)	3.2	46.9*	-46.3	-15.5	35.8*	-11.8
SMILES	M4 ag	M5 antag	M5 PAM	M4 PAM	CHRM4 antagonist	M5 ag
CCOCc1nnc(NC(=O)c2cc(OC)c(OC)cc2[N+](=O)[O-])s1	2.0	-15.2	10.4	21.8*	-3.4	3.1
O=C(Nc1cccc(C(F)(F)F)c1)N1CCC(c2nc(-c3ccc(F)cc3)no2)CC1	16.3	38.8*	-22.6	-17.9	51.1*	-1.6
CC(=O)Nc1ccc(S(=O)(=O)N2CCC(C(=O)NCCC(=O)Nc3ccccc3)CC2)cc1	1.9	-18.5	19.6*	7.8	-22.9	-2.5
Cn1c(SCCN2CCCC2)nnc1C1CCN(S(=O)(=O)c2cccc(F)c2)CC1	0.6	12.6	-8.0	-15.8	32.5*	-7.6
CCOC(=O)c1ccc2c(c1)n(CC)c(/C=C/N(C)c1ccccc1)[n+]2CC	-0.1	-5.3	4.0	-6.7	-2.4	-1.4
O=C(NCc1ccc(F)cc1)c1cc(C2CCCCN2S(=O)(=O)c2ccc(F)cc2F)on1 (centres undefined)	8.1	4.3	-4.1	-10.6	6.6	-1.6
COc1ccc(C=O)cc1COc1ccccc1F	0.1	1.1	1.0	21.1*	-4.1	-2.1
C#Cc1cccc(Nc2nc(NCCOC)nc3ccsc23)c1	18.5	16.1	-11.4	-11.0	14.3	4.9
CCOC(=O)C1=C(COC(=O)CNC(=O)c2ccc(Cl)cc2Cl)NC(=O)NC1C (centres undefined)	2.7	1.3	-5.8	1.3	-1.8	-0.1
CC(NC(=O)Nc1cccc(Cl)c1)C(c1cccs1)N1CCCC1 (centres undefined)	9.1	8.8	-2.4	-1.6	3.4	-0.1
CC(C)(C)C(=O)/C=c1\s/c(=C\c2ccc(-c3ccc([N+](=O)[O-])cc3)o2)c(=O)n1CC(=O)NC(N)=O	9.3	32.5*	-12.3	-9.2	17.1	9.4
COc1ccccc1CNC(=O)c1sccc1-c1ccccc1	0.8	9.7	3.2	-5.8	3.8	-6.4
CC(C)OP(=O)(OC(C)C)C(Nc1cccc(C(=O)O)c1)c1ccccc1 (centres undefined)	-0.1	9.4	-1.4	1.4	-3.5	5.1
C=C(C)CN(CC)C(=O)CN1C(=O)NC(C)(c2ccc3ccccc3c2)C1=O (centres undefined)	3.2	8.0	-3.4	-3.7	6.5	2.3
Cc1ccccc1CC1SC(N)=NC1=O (centres undefined)	0.5	3.6	0.5	6.1	-3.4	0.5
CCOC(=O)COc1ccc(S(=O)(=O)N2CCN(c3ccccc3F)CC2)cc1	1.6	5.9	-4.8	-5.8	1.0	3.7
